Data reported in ChEMBL document CHEMBL3352507, “Preparation and antimalarial activity of a novel class of carbohydrate-derived, fused thiochromans” (Eur J Med Chem, 2014).

Tests used:
Plasmodium falciparum [1] = experiment: Antimalarial activity against Plasmodium falciparum FCR3 after 48 hrs by parasite lactate dehydrogenase assay; format: functional, organism-based; conditions: FCR3, 48 h
Method in brief: (§1)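 Parasite survival read by parasite lactate dehydrogenase (pLDH) assay. Single-concentration prescreen at […]; compounds with 0–15% survival were taken to dose–response. Ten three-fold serial dilutions in triplicate, incubated 48 h in a gassed airtight box, developed with NBT/PES. IC50 from sigmoidal curve of % survival relative to control against log concentration.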

Plasmodium falciparum [2] = experiment: Antimalarial activity against Plasmodium falciparum 3D7 after 48 hrs by parasite lactate dehydrogenase assay; format: functional, organism-based; conditions: 3D7, 48 h; method in brief: as §1
[3] = Cytotoxicity against human WI38 cells after 48 hrs by SRB assay; format: cell-based; conditions: WI-38, 48 h
Method in brief: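 WI-38 human fetal lung fibroblasts (passages 21–50) in EMEM with 10% FBS, 2 mM L-glutamine and gentamicin, at 37 °C and 5% CO2. Seeded at 10 000 cells/well, grown 24 h, then given compound in DMSO diluted in medium to 5 concentrations for 48 h. Cells were fixed with cold 50% TCA and stained with SRB, and dye was read at 540 nm. IC50 by non-linear regression against untreated controls.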

[4] = Cytotoxicity against human WI38 cells assessed as cell viability at 100 uM after 48 hrs by SRB assay; format: cell-based, WI-38; conditions: read-out: Activity
Method in brief: (§2)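 WI-38 fibroblasts (passages 21–50) were seeded at 10 000 cells/well for 24 h, then exposed for 48 h to compound dissolved in DMSO and diluted in medium. Viable cells were fixed with cold 50% trichloroacetic acid and stained with sulforhodamine B. Bound dye was extracted with 10 mM Tris base and read at 540 nm. Viability relative to drug-free cells.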

[5] = Cytotoxicity against human WI38 cells assessed as cell viability at 10 uM after 48 hrs by SRB assay; format: cell-based, WI-38; conditions: read-out: Activity; method in brief: as §2
[6] = Cytotoxicity against human WI38 cells assessed as cell viability at 1 uM after 48 hrs by SRB assay; format: cell-based, WI-38; conditions: read-out: Activity; method in brief: as §2
[7] = Cytotoxicity against human WI38 cells assessed as cell viability at 0.01 uM after 48 hrs by SRB assay; format: cell-based, WI-38; conditions: read-out: Activity; method in brief: as §2
[8] = Cytotoxicity against human WI38 cells assessed as cell viability at 0.1 uM after 48 hrs by SRB assay; format: cell-based, WI-38; conditions: read-out: Activity; method in brief: as §2

Row | SMILES | IC50 (Plasmodium falciparum [1]) | IC50 (Plasmodium falciparum [2]) | IC50 [3] | viability at 48 h, 100 µM [4] | viability at 48 h, 10 µM [5] | viability at 48 h, 1 µM [6] | viability at 48 h, 0.01 µM [7] | viability at 48 h, 0.1 µM [8]
1 | CC(C)(C)c1ccc2c(c1)[C@H]1O[C@H](COCc3ccccc3)[C@@H](OCc3ccccc3)[C@H](OCc3ccccc3)[C@H]1CS2 | > 100 µM | > 100 µM |  |  |  |  |  | 
2 | c1ccc(COC[C@H]2O[C@@H]3c4c(ccc5ccccc45)SC[C@@H]3[C@@H](OCc3ccccc3)[C@@H]2OCc2ccccc2)cc1 | 7.11 µM | > 100 µM | > 100 µM |  |  |  |  | 
3 | CC(=O)OC[C@H]1O[C@@H]2c3cc(C(C)(C)C)ccc3SC[C@@H]2[C@@H](OC(C)=O)[C@@H]1OC(C)=O | > 100 µM | > 100 µM |  |  |  |  |  | 
4 | CC(C)(C)c1ccc2c(c1)[C@H]1O[C@H](CO)[C@@H](O)[C@H](O)[C@H]1CS2 | > 100 µM | > 100 µM |  |  |  |  |  | 
5 | [O-][S@@+]1C[C@@H]2[C@@H](OCc3ccccc3)[C@H](OCc3ccccc3)[C@@H](COCc3ccccc3)O[C@@H]2c2ccccc21 | 10.3 µM | > 100 µM | > 100 µM |  |  |  |  | 
6 | Cc1cccc2c1[S@@+]([O-])C[C@@H]1[C@@H](OCc3ccccc3)[C@H](OCc3ccccc3)[C@@H](COCc3ccccc3)O[C@H]21 | 2.76 µM | 4.13 µM | > 100 µM | 67.1% | 84.7% | 99.2% | 102% | 99.5%
7 | [O-][S@@+]1C[C@@H]2[C@@H](OCc3ccccc3)[C@H](OCc3ccccc3)[C@@H](COCc3ccccc3)O[C@@H]2c2c1ccc1ccccc21 | 0.52 µM | 3.55 µM | > 100 µM | 89% | 93.7% | 96% | 96% | 92.5%
8 | [O-][S@+]1C[C@@H]2[C@@H](OCc3ccccc3)[C@H](OCc3ccccc3)[C@@H](COCc3ccccc3)O[C@@H]2c2ccccc21 | > 100 µM | > 100 µM |  |  |  |  |  | 
9 | Cc1ccc2c(c1)[C@H]1O[C@H](COCc3ccccc3)[C@@H](OCc3ccccc3)[C@H](OCc3ccccc3)[C@H]1C[S@@+]2[O-] | 2.91 µM | 2.57 µM | > 100 µM | 70.3% | 92.6% | 100% | 101% | 101%
10 | COc1ccc2c(c1)[C@H]1O[C@H](COCc3ccccc3)[C@@H](OCc3ccccc3)[C@H](OCc3ccccc3)[C@H]1C[S@@+]2[O-] | 2.07 µM | 2.21 µM | 8.76 µM | 27.2% | 55.4% | 97.2% | 97.4% | 98%
11 | CC(C)(C)c1ccc2c(c1)[C@H]1O[C@H](COCc3ccccc3)[C@@H](OCc3ccccc3)[C@H](OCc3ccccc3)[C@H]1C[S@@+]2[O-] | 0.33 µM | 1.33 µM | > 100 µM | 60.2% | 86.9% | 97.1% | 100% | 98.8%
12 | Cc1cccc2c1[S@+]([O-])C[C@@H]1[C@@H](OCc3ccccc3)[C@H](OCc3ccccc3)[C@@H](COCc3ccccc3)O[C@H]21 | 4.34 µM | 6.29 µM | > 100 µM | 52.5% | 88.2% | 95.5% | 101% | 99.3%
13 | [O-][S@+]1C[C@@H]2[C@@H](OCc3ccccc3)[C@H](OCc3ccccc3)[C@@H](COCc3ccccc3)O[C@@H]2c2c1ccc1ccccc21 | 2.17 µM | 2.55 µM | > 100 µM | 79.4% | 94.5% | 96.7% | 101% | 98.5%
14 | O=S1(=O)C[C@@H]2[C@@H](OCc3ccccc3)[C@H](OCc3ccccc3)[C@@H](COCc3ccccc3)O[C@@H]2c2ccccc21 | 3.95 µM | > 100 µM | > 100 µM | 67.8% | 92.4% | 97% | 97.8% | 97%
15 | Cc1ccc2c(c1)[C@H]1O[C@H](COCc3ccccc3)[C@@H](OCc3ccccc3)[C@H](OCc3ccccc3)[C@H]1CS2(=O)=O | 1.93 µM | 2.32 µM | > 100 µM | 68.5% | 91.7% | 94.6% | 99.5% | 95.7%
16 | COc1ccc2c(c1)[C@H]1O[C@H](COCc3ccccc3)[C@@H](OCc3ccccc3)[C@H](OCc3ccccc3)[C@H]1CS2(=O)=O | 1.7 µM | 1.8 µM | > 100 µM |  |  |  |  | 
17 | CC(C)(C)c1ccc2c(c1)[C@H]1O[C@H](COCc3ccccc3)[C@@H](OCc3ccccc3)[C@H](OCc3ccccc3)[C@H]1CS2(=O)=O | 0.28 µM | 0.39 µM | > 100 µM | 71.7% | 91% | 92.7% | 96.7% | 96.3%
18 | Cc1cccc2c1S(=O)(=O)C[C@@H]1[C@@H](OCc3ccccc3)[C@H](OCc3ccccc3)[C@@H](COCc3ccccc3)O[C@H]21 | 1.62 µM | 2.34 µM | > 100 µM |  |  |  |  | 
19 | O=S1(=O)C[C@@H]2[C@@H](OCc3ccccc3)[C@H](OCc3ccccc3)[C@@H](COCc3ccccc3)O[C@@H]2c2c1ccc1ccccc21 | 3.83 µM | 2.09 µM | > 100 µM |  |  |  |  | 
20 | CC(=O)OC[C@H]1O[C@@H]2c3cc(C(C)(C)C)ccc3S(=O)(=O)C[C@@H]2[C@@H](OC(C)=O)[C@@H]1OC(C)=O | > 100 µM | > 100 µM |  |  |  |  |  | 
21 | CC(C)(C)c1ccc2c(c1)[C@H]1O[C@H](CO)[C@@H](O)[C@H](O)[C@H]1CS2(=O)=O | > 100 µM | > 100 µM |  |  |  |  |  | 
22 | O=S1(=O)C[C@@H]2[C@@H](OCc3ccccc3)[C@H](OCc3ccccc3)[C@@H](COCc3ccccc3)O[C@H]2c2ccccc21 | 3.21 µM | 4.14 µM | > 100 µM |  |  |  |  | 
23 | Cc1ccc2c(c1)[C@@H]1O[C@H](COCc3ccccc3)[C@@H](OCc3ccccc3)[C@H](OCc3ccccc3)[C@H]1CS2(=O)=O | 1.69 µM | 2.34 µM | > 100 µM |  |  |  |  | 
24 | COc1ccc2c(c1)[C@@H]1O[C@H](COCc3ccccc3)[C@@H](OCc3ccccc3)[C@H](OCc3ccccc3)[C@H]1CS2(=O)=O | 1.95 µM | 2.5 µM | > 100 µM |  |  |  |  | 
25 | CC(C)(C)c1ccc2c(c1)[C@@H]1O[C@H](COCc3ccccc3)[C@@H](OCc3ccccc3)[C@H](OCc3ccccc3)[C@H]1CS2(=O)=O | 0.7 µM | > 100 µM | > 100 µM |  |  |  |  | 
26 | Cc1cccc2c1S(=O)(=O)C[C@@H]1[C@@H](OCc3ccccc3)[C@H](OCc3ccccc3)[C@@H](COCc3ccccc3)O[C@@H]21 | 2.14 µM | 3.4 µM | > 100 µM |  |  |  |  | 
27 | O=S1(=O)C[C@@H]2[C@@H](OCc3ccccc3)[C@H](OCc3ccccc3)[C@@H](COCc3ccccc3)O[C@H]2c2c1ccc1ccccc21 | > 100 µM | > 100 µM |  |  |  |  |  | 
